Screening results: PubChem, Johns Hopkins Ion Channel Center
Only some compounds are listed: those with a hit (about 2.9% of all), similar ones and a draw of the others.
TRPC4 block: inhibitors of mouse TRPC4 channel, primary screen, Fluo4 calcium, HEK293 TRPC4beta/mu-opioid cells. Short transient receptor potential channel 4 (Mus musculus), Q9QUQ5. DAMGO-evoked Fluo4 calcium flux; active compounds read low. B-score at 10 µM. 300,000 compounds, 0.39% hits. AID 2247, 2010;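 active = B-score over 3 SD under the library average, no early fluorescence shift, positive overall ratio signal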
Target sequence (Q9QUQ5 whole entry, looked up): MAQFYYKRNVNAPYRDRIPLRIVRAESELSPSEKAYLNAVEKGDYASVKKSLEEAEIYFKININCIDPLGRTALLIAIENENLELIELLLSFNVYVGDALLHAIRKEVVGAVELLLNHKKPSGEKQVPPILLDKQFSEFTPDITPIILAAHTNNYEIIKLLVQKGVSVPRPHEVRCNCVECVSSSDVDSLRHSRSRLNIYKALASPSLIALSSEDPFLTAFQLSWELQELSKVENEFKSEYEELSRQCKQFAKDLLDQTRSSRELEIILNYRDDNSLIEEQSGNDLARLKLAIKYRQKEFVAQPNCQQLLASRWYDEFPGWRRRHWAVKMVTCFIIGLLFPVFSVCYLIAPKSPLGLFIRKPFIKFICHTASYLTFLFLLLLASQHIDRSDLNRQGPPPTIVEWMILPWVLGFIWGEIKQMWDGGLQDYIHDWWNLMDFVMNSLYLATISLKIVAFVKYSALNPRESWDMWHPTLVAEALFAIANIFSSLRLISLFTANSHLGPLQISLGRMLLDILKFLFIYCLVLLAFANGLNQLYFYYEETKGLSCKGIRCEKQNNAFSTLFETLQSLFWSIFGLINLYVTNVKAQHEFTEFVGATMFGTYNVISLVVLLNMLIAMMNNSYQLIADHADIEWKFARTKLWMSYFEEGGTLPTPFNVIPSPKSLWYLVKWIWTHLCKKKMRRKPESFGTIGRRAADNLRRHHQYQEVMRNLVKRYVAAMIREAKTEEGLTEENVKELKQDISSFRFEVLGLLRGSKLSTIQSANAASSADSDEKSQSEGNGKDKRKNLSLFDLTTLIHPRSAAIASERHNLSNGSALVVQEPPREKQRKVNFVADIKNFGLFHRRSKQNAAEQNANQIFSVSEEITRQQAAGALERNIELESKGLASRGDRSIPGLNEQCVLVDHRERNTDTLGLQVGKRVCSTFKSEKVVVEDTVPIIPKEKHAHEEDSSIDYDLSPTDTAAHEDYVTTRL
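Assay system: TRPC4beta/mu-opioid receptor HEK293 cell line; compound dosing: single concentration per test compound; detection: Fluo4 Ca2+ flux fluorescence; evaluation: per-well B score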
Kir21 inh: inhibitors of mouse Kir2.1 inward-rectifier potassium channel; Inward rectifier potassium channel 2 (Mus musculus), P35561; HEK293-Kir2.1, FluxOR thallium flux fluorescence; active compounds read low; B-score at 10 µM; 310,000 compounds, 0.85% hits; AID 1672, 2009;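 active = fluorescence ratio B-score at or below minus 3 SD of library scores, with starting-brightness B-score within 2 SD, cut at about -4.2 in these data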;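 note: channel flux triggered by added potassium and thallium sulfate stimulus; B-score of peak minus minimum fluorescence over baseline after thallium stimulus; more negative B-score means stronger Kir2.1 block with less thallium influx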
TRPC4 act: activators of mouse TRPC4 channel, primary screen, Fluo4 calcium, HEK293 TRPC4beta/mu-opioid cells; Short transient receptor potential channel 4 (Mus musculus), Q9QUQ5; Fluo4 calcium fluorescence; active compounds read high; B-score at 10 µM; 310,000 compounds, 0.49% hits; AID 2237, 2010;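 active = B-score above 5 SD of library B-scores, and initial fluorescence ratio not above library mean plus 5 SD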;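 note: positive B-score marks a calcium rise read as TRPC4 activation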
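System – HEK293 cells stably co-expressing mouse TRPC4beta and mu-opioid receptor · Signal – Fluo4 calcium-sensitive dye fluorescence, kinetic, 1 Hz baseline · Benchmarks – buffer (low) and maximal DAMGO (high) · Read-out – B score of integrated fluorescence ratio per well · Incubation – dye loading 45 min room temperature, 110 s kinetic read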
TRPC6 activator: mouse TRPC6 channel activators, primary screen, cell-based, HEK293, membrane potential dye; Short transient receptor potential channel 6 (Mus musculus), Q61143; HEK293-TRPC6 membrane potential dye fluorescence; active compounds read high; B-score at 10 µM; 310,000 compounds, 0.13% hits;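 active = B-score of the integrated fluorescence ratio above library mean plus 3 SD, and starting fluorescence ratio within library mean plus 5 SD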;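 note: higher score means more depolarization so channel activation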
TRPC4 PAM: positive allosteric modulators of TRPC4, primary screen, cell-based, mouse TRPC4beta, HEK293 mu-opioid, Fluo-4 calcium. DAMGO EC20, Fluo-4 Ca2+ flux; active compounds read high. B-score at 10 µM. 310,000 compounds, 0.42% hits. AID 2227, 2009;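 active = B-score of calcium response area above 5 SD of library B-scores, with initial fluorescence ratio within 5 SD of library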;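 note: B-score of integrated fluorescence ratio over time as area under calcium response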
TRPC6 inhibitor: mouse TRPC6 channel inhibitors, primary screen, cell-based, HEK293, membrane potential dye. Short transient receptor potential channel 6 (Mus musculus), Q61143. ACh-evoked depolarization; active compounds read low. B-score at 10 µM. 310,000 compounds, 1.1% hits;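 active = B-score under library mean minus 3 SD, initial fluorescence not abnormally high, positive integrated signal ratio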;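 note: B-score derived from integrated fluorescence ratio over the kinetic read; more negative B-score means stronger inhibition of depolarization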
Numbers without * were called inactive; i = inactive; / = no result given.

SMILES	TRPC4 block	Kir21 inh	TRPC4 act	TRPC6 activator	TRPC4 PAM	TRPC6 inhibitor
Cc1cccc(OCC(=O)N2CCCc3ccccc32)c1	i	-0.61	i	i	i	i
COC(=O)C(Cc1ccc(O)cc1)NC(=O)c1ccc2c(c1)OCCO2 (configuration not stated)	i	-1.8	i	i	i	i
Cc1noc(C)c1S(=O)(=O)N1CCN(S(=O)(=O)c2ccccc2C#N)CC1	i	-0.11	i	i	i	i
CC(C)N(CC(N)=O)C(=O)Cc1coc2cc3c(cc12)CCC3	i	1	i	i	13*	i
COC(=O)c1ccccc1OCCCN(C)C	i	-1.2	i	i	11*	i
COc1ccc(C)cc1C1=Nc2ccccc2C1(C)C	i	-5*	i	i	i	i
COc1ccc(OC)c(NC(=S)N2CCC(C(O)(c3ccccc3)c3ccccc3)CC2)c1	i	0.11	i	i	i	i
COCCOC(=O)/C(=C/c1ccc(OC(=O)c2ccccc2)cc1)C(C)=O	i	-14*	i	i	i	i
CCCN(CCC)CCCNC(=O)c1cc2c(=O)n(C)c3ccccc3c2n1C	i	0.02	59*	i	16*	i
CCOC(=O)c1c(NC(=O)c2ccc(S(=O)(=O)N3CCOCC3)cc2)sc2c1CCN(C(C)C)C2	i	0.85	i	i	i	i
O=[N+]([O-])c1ccc(S(=O)(=O)NCCCc2ccccc2)cc1	i	0.29	i	i	57*	i
CCCc1nc2oc3c(NCCN(C)C)ncnc3c2c2c1CCCC2	-6*	-0.53	i	i	i	i
CC(C)CN(C(=O)COC(=O)Cc1n[nH]c(=O)c2ccccc12)C1CCS(=O)(=O)C1 (configuration not stated)	i	0.43	i	i	i	i
N#C/C(=C\c1ccccc1)C(=O)N1CCN(c2ccccc2F)CC1	i	-5.1*	i	i	i	i
Cc1ccc(S(=O)(=O)Nc2ccc(O)c3cccnc23)cc1	i	-4.5*	i	i	i	i
COc1ccc(OC)c(S(=O)(=O)ON2C(=O)c3ccccc3C2=O)c1	i	0.57	i	i	i	i
Cc1ccccc1CSc1nnc(-c2cccs2)n1Cc1ccco1	i	-1.3	i	i	i	i
CC1CN(S(=O)(=O)c2cccc(C(F)(F)F)c2)CC(C)O1 (configuration not stated)	i	-4.4*	i	i	i	i
CCCCN(CC)CCCNC(=O)CC1Oc2ccccc2NC1=O (configuration not stated)	i	0.29	56*	i	i	i
CCOc1cc(N2CCOCC2)c(OCC)cc1NC(=O)CN1CCc2ccccc2C1	i	0.73	i	i	12*	i
CC(NC(=O)c1ccco1)C(c1cccs1)N1CCN(c2ccccc2)CC1 (configuration not stated)	-6*	0.83	i	i	i	i
O=C(Nc1ccc2c(c1)N(S(=O)(=O)c1cccs1)CCC2)c1c(F)cccc1Cl	i	-0.15	i	i	i	i
O=C(c1cccc(F)c1)N1CCN(C(=O)C(c2ccccc2)c2ccccc2)CC1	i	-1.1	i	i	i	i
CC(C)(C)c1nc(SCC(=O)NCc2ccco2)c2ccccc2n1	i	-8*	i	i	i	i
Nc1nonc1C(=O)NCCN=Cc1ccccc1O	i	0.14	71*	i	i	i
SMILES	TRPC4 block	Kir21 inh	TRPC4 act	TRPC6 activator	TRPC4 PAM	TRPC6 inhibitor
COc1ccc(-n2cc(CN(C)CCO)c(-c3cccc(F)c3)n2)cc1	i	-0.13	i	i	i	i
NC(=O)c1sc(=S)n2c1[nH]c(=O)c1sccc12	i	1.5	i	i	10*	i
O=C(Nc1nnc2n1CCS2)c1ccc(Br)o1	i	0.99	i	i	68*	i
Cc1cccc(C(=O)OC2CCCN(C)C2)c1C (configuration not stated)	i	-0.41	95*	i	i	i
O=C(NCCNc1ccnc2cc(Cl)ccc12)c1ccccc1F	i	-1.9	i	i	i	i
CCN1CCN(C(=O)CN2C(=O)COc3ccc(C)cc32)CC1	i	0.51	i	i	i	i
Cc1sc(NC(=O)C2CCCCC2C(=O)O)c(C(N)=O)c1-c1ccc(C(C)(C)C)cc1 (configuration not stated)	-5*	-0.11	i	i	i	i
O=C(O)c1ccc(Cl)cc1Nc1nc2cc(Cl)ccc2o1	-6*	0.75	i	i	i	i
COc1ccccc1C(=O)C1CCCN(C(=O)c2ccccc2Cl)C1 (configuration not stated)	i	0.02	i	i	i	i
COc1ccc(CNCCC(c2ccc(F)cc2)c2ccc(OC)cc2)cc1 (configuration not stated)	i	-8.9*	i	i	i	i
COc1cc(CNCCN2CCOCC2)ccc1OCc1ccc(Cl)cc1Cl	i	-7.6	i	i	i	i
CCOC(=O)C1CCCN(CCC(=O)Nc2cccc(F)c2)C1 (configuration not stated)	i	-0.47	i	i	i	i
CC1CN(CC(=O)Nc2nc(-c3ccc(Cl)cc3)cs2)CC(C)O1 (configuration not stated)	i	0.34	i	i	i	i
Clc1ccc(NNc2ccnc3cc(Cl)ccc23)cc1	i	-1.3	i	i	i	i
NC(=O)c1nsc(C(=O)N(Cc2ccc(F)cc2)C(C(=O)NCC2CCCO2)c2ccc(F)cc2)c1N (configuration not stated)	-7*	-0.94	i	i	i	i
Cc1ccccc1C(=O)OC1CCCN(C)C1 (configuration not stated)	i	0.68	i	i	14*	i
O=C(NC1CCN(C(=O)Nc2ccc(F)cc2)CC1)c1ccc(F)cc1	i	0.52	i	i	i	i
CCC(CC)NC(=O)Cc1ccccc1OC	i	0.38	i	i	i	i
CN1CCN(S(=O)(=O)c2ccc(Cl)c3ccccc23)CC1	i	-0.48	i	i	i	i
